Activity calls are given as the source filed them. No cut-off for these calls is given here.
What was measured:
[1] = molecular target: Protein arginine N-methyltransferase 5 (Homo sapiens) (UniProt O14744); assay: Inhibition of PRMT5 in human HSC-6 cells assessed as increase in E-cadherin protein expression level at 10 uM incubated for 4 days by western blot analysis; type: cell-based; conditions: time 4.0 day
Summary of the method: (§1)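 HSC6 or SCC25 cells treated with 10 μM for 4 days. E-cadherin, N-cadherin and Twist1 proteins detected by immunoblot.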

HSC-6 [2] = assay: Antiproliferative activity against human HSC-6 cells assessed as reduction in cell vaibility at 1 to 10 uM by CCK-8 assay; type: functional, cell-based; conditions: dose 1-10 µM
Summary of the method: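 Proliferation of HSC6 and SCC25 cells read by CCK-8 conversion. Mean ± SD of three independent experiments, Student's t test.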

[3] = molecular target: Protein arginine N-methyltransferase 5 (Homo sapiens) (UniProt O14744); assay: Inhibition of PRMT5 in human SCC-25 cells over expressing Twist1 assessed as decrease in E-cadherin protein level at 10 uM incubated for 4 days by immunoblot analysis; type: cell-based; conditions: time 4.0 day
Summary of the method: (§2)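 SCC25 cells stably overexpressing Flag-tagged Twist1 were treated with or without 10 μM inhibitor for 4 days, then immunoblotted for Twist1, N-cadherin and E-cadherin.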

[4] = molecular target: Protein arginine N-methyltransferase 5 (Homo sapiens) (UniProt O14744); assay: Inhibition of PRMT5 in human SCC-25 cells assessed as reduction in H3R2me2 enrichment in Twist1 promoter region at 10 uM incubated for 4 days by Chip-qPCR analysis; type: cell-based; conditions: time 4.0 day
Summary of the method: (§3)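 ChIP-qPCR at the Twist1 promoter after 4 days at 10 μM in HSC6 or SCC25 cells. Antibody ratios: H3R2me2s 1:100, H4R3me2s 1:100, WDR5 1:50, Set1 1:50; ChIP assay kit protocol. Mean ± SD of three independent experiments, Student's t test.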

[5] = molecular target: Protein arginine N-methyltransferase 5 (Homo sapiens) (UniProt O14744); assay: Inhibition of PRMT5 in human SCC-25 cells assessed as increase in E-cadherin protein expression level at 10 uM incubated for 4 days by western blot analysis; conditions: time 4.0 day
[6] = molecular target: Protein arginine N-methyltransferase 5 (Homo sapiens) (UniProt O14744); assay: Inhibition of PRMT5 in human HSC-6 cells assessed as reduction in H3R2me2 protein expression at 10 uM incubated for 4 days by western blot analysis; type: cell-based; conditions: time 4.0 day
[7] = molecular target: Protein arginine N-methyltransferase 5 (Homo sapiens) (UniProt O14744); assay: Inhibition of PRMT5 in human HSC-6 cells assessed as reduction in set1 occupancy in Twist1 promoter region at 10 uM incubated for 4 days by Chip-qPCR analysis; type: cell-based; conditions: time 4.0 day; summary of the method: as §3
[8] = molecular target: Protein arginine N-methyltransferase 5 (Homo sapiens) (UniProt O14744); assay: Inhibition of PRMT5 in human SCC-25 cells assessed as reduction in set1 occupancy in Twist1 promoter region at 10 uM incubated for 4 days by Chip-qPCR analysis; type: cell-based; conditions: time 4.0 day
Summary of the method: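 SCC25 cells exposed to inhibitor at 10 μM for 4 days. ChIP used a commercial kit with anti-WDR5 or anti-Set1 (1:50), and binding at the Twist1 promoter was quantified by qPCR. Mean ± SD of three independent experiments, Student's t test.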

[9] = Toxicity in BALB/c nude mouse xenografted with human HSC6 cells assessed as effect on kidney morphology at 15 to 30 mg/kg; type: organism-based; conditions: in vivo, dose 15-30 mg/kg
Summary of the method: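 Subcutaneous xenograft in 4-week-old BALB/c nude mice given 6 × 10^7 HSC6 cells into the back. Groups were control, 15 mg/kg and 30 mg/kg. Body weight was monitored and major organs were examined for toxicity.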

[10] = molecular target: Protein arginine N-methyltransferase 5 (Homo sapiens) (UniProt O14744); assay: Inhibition of PRMT5 in human SCC-25 cells assessed as reduction in H4R3me2 protein expression at 10 uM incubated for 4 days by western blot analysis; type: cell-based; conditions: time 4.0 day
[11] = molecular target: Protein arginine N-methyltransferase 5 (Homo sapiens) (UniProt O14744); assay: Inhibition of PRMT5 in human HSC-6 cells assessed as reduction in WDR5 occupancy in Twist1 promoter region at 10 uM incubated for 4 days by Chip-qPCR analysis; type: cell-based; conditions: time 4.0 day; summary of the method: as §3
HSC-6 [12] = assay: Antimigratory activity against human HSC-6 cells assessed as reduction in cell migration after 48 hrs incubated for 48 hrs by transwell assay; type: functional, cell-based
Rattus norvegicus [13] = assay: Antitumor activity against 4-Nitroquinoline-1-Oxide induced cancer Sprague-Dawley rat carcinogenic model assessed as dysplasia area of tongue tissue at 30 mg/kg, iv administered on week 12 and measured on week 22 (reference value: 13.3%); type: functional; conditions: time 10 weeks
[14] = molecular target: Protein arginine N-methyltransferase 5 (Homo sapiens) (UniProt O14744); assay: Inhibition of PRMT5 in human HSC-6 cells over expressing Twist1 assessed as decrease in E-cadherin protein level at 10 uM incubated for 4 days by immunoblot analysis; type: cell-based; conditions: time 4.0 day
Summary of the method: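 HSC6 cells stably overexpressing Flag-Twist1, with or without 10 μM for 4 days. Twist1, N-cadherin and E-cadherin proteins detected by immunoblot.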

[15] = molecular target: Protein arginine N-methyltransferase 5 (Homo sapiens) (UniProt O14744); assay: Inhibition of PRMT5 in human SCC-25 cells assessed as increase in E-cadherin protein expression level at 10 uM incubated for 4 days by western blot analysis; type: cell-based; conditions: time 4.0 day; summary of the method: as §1
[16] = molecular target: Protein arginine N-methyltransferase 5 (Homo sapiens) (UniProt O14744); assay: Inhibition of PRMT5 in human HSC-6 cells assessed as reduction in H4R3me2 protein expression at 10 uM incubated for 4 days by western blot analysis; type: cell-based; conditions: time 4.0 day
[17] = molecular target: Protein arginine N-methyltransferase 5 (Homo sapiens) (UniProt O14744); assay: Inhibition of PRMT5 in human SCC-25 cells over expressing Twist1 assessed as increase in N-cadherin protein level at 10 uM incubated for 4 days by immunoblot analysis; type: cell-based; conditions: time 4.0 day; summary of the method: as §2
Rattus norvegicus [18] = assay: Antitumor activity against 4-Nitroquinoline-1-Oxide induced cancer Sprague-Dawley rat carcinogenic model assessed as normal area of tongue tissue at 30 mg/kg, iv administered on week 12 and measured on week 22 (reference value: 6.7%); type: functional; conditions: time 10 weeks
SCC-25 = assay: Antimigratory activity against human SCC-25 cells assessed as reduction in cell migration after 48 hrs incubated for 48 hrs by transwell assay; type: functional, cell-based
[19] = molecular target: Protein arginine N-methyltransferase 5 (Homo sapiens) (UniProt O14744); assay: Inhibition of PRMT5 in human SCC-25 cells assessed as reduction in H3R8me2 protein expression at 10 uM incubated for 4 days by western blot analysis; type: cell-based; conditions: time 4.0 day
HSC-6 [20] = assay: Antitumor activity against human HSC-6 cells xenografted in BALB/c nude mouse model of orthotopic tumor assessed as as reduction in distant metastasis in kidney at 30 mg/kg by H and E analysis; type: functional, organism-based
[21] = molecular target: Protein arginine N-methyltransferase 5 (Homo sapiens) (UniProt O14744); assay: Inhibition of PRMT5 in human SCC-25 cells assessed as reduction in Twist1 mRNA expression at 10 uM incubated for 4 days by RT-qPCR analysis; type: cell-based; conditions: time 4.0 day
Summary of the method: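 HSC6 or SCC25 cells exposed to 10 μM for 4 days. Twist1 mRNA measured by quantitative RT-PCR. Mean ± SD of three independent experiments, Student's t test.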

HSC-6 [22] = assay: Antitumor activity against human HSC-6 cells xenografted in BALB/c nude mouse model of orthotopic tumor assessed as reduction in tumor volume in tongue at 30 mg/kg by H and E staining based assay; type: functional, organism-based
Summary of the method: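 Orthotopic tongue xenograft: 5 × 10^5 HSC6 cells submucosally in 4-week-old BALB/c nude mice, control or 30 mg/kg (n = 12 each). Tumour volume quantified on HE-stained longitudinal tongue sections. Student's t test.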

[23] = molecular target: Protein arginine N-methyltransferase 5 (Homo sapiens) (UniProt O14744); assay: Inhibition of PRMT5 in human SCC-25 cells assessed as reduction in Twist1 protein expression at 10 uM incubated for 4 days by western blot analysis; type: cell-based; conditions: time 4.0 day; summary of the method: as §1
[24] = molecular target: Protein arginine N-methyltransferase 5 (Homo sapiens) (UniProt O14744); assay: Inhibition of PRMT5 in human HSC-6 cells assessed as reduction in H3R2me2 enrichment in Twist1 promoter region at 10 uM incubated for 4 days by Chip-qPCR analysis; type: cell-based; conditions: time 4.0 day; summary of the method: as §3

Protein arginine N-methyltransferase 5 (Homo sapiens), sequence (O14744 whole entry): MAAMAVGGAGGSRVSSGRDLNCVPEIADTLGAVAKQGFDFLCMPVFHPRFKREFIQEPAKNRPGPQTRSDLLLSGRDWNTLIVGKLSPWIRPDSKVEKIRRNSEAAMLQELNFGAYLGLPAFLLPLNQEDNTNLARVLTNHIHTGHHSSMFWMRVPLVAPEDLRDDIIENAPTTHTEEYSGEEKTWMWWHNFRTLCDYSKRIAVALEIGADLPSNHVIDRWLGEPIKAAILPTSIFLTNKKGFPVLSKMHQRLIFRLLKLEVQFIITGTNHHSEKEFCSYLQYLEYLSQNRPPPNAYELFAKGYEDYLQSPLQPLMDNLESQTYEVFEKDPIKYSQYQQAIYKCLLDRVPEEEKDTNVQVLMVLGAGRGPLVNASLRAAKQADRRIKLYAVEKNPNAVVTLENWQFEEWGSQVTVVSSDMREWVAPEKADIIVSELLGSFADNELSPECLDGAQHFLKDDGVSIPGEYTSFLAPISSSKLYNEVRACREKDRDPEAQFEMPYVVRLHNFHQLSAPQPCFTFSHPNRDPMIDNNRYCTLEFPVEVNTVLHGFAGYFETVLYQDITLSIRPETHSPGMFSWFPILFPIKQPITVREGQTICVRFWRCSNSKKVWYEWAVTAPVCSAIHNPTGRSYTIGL

O=C(NC[C@H](O)CN1CCc2ccccc2C1)c1cc(NC2COC2)ncn1
inhibition [1]: Active
Activity (HSC-6 [2]): Active
inhibition [3]: inactive
inhibition [4]: Active
inhibition [5]: Active
inhibition [6]: Active
inhibition [7]: Active
inhibition [8]: Active
Activity [9]: Non-Toxic
inhibition [10]: Active
inhibition [11]: Active
Activity (HSC-6 [12]): Active
Activity (Rattus norvegicus [13]): 15.4%
inhibition [14]: inactive
inhibition [15]: Active
inhibition [16]: Active
inhibition [17]: inactive
Activity (Rattus norvegicus [18]): 38.5%
Activity (SCC-25): Active
inhibition [19]: Active
Activity (HSC-6 [20]): Active
inhibition [21]: Active
Activity (HSC-6 [22]): Active
inhibition [23]: Active
inhibition [24]: Active

— ChEMBL document CHEMBL5712918, “Targeting methyltransferase PRMT5 retards the carcinogenesis and metastasis of HNSCC via epigenetically inhibiting Twist1 transcription” (Neoplasia, 2020)
